Source: ChEMBL document CHEMBL2021777 (J Med Chem, 2012)
The source made the active and inactive calls. The rule behind the calls is not given here.

How the values were obtained:
Cytochrome P450 2C19 = Cytochrome P450 2C19 (Homo sapiens, UniProt P33261); assay: Inhibition of CYP2C19 up to 10 uM; assay type: ADME
Summary of the method: (§1)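 Percent inhibition of CYP isoforms (CYP1A, CYP2C9, CYP2C19, CYP2D6, CYP3A; CYP1A2 reported) with test compound at concentrations up to 10 μM.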

[1] = molecular target: Neuronal acetylcholine receptor; alpha2/beta4 (Rattus norvegicus, UniProt P12389+P12392); assay: Displacement of [3H] epibatidine from rat alpha2beta4 nAChR by beta scintillation counting; assay type: protein-complex assay
[2] = molecular target: T1, Muscarinic acetylcholine receptor M2 (Homo sapiens) (UniProt P08172); assay: Displacement of [3H]QNB from M2 receptor at 10 uM
T1 sequence (whole entry): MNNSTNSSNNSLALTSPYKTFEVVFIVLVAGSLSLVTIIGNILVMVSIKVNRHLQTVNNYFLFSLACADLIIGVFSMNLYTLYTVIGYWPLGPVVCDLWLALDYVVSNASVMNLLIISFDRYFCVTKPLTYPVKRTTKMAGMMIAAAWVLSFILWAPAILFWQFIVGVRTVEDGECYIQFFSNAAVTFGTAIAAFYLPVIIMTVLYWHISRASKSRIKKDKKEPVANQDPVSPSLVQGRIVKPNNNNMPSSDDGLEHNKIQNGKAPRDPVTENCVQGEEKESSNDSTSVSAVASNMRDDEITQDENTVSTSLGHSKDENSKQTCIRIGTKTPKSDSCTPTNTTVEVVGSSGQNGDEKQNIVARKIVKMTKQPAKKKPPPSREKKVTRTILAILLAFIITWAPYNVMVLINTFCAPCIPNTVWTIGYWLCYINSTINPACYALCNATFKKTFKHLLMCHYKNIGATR

[3] = molecular target: Acetylcholine receptor; alpha1/beta1/delta/gamma (Homo sapiens) (UniProt P02708+P07510+P11230+Q07001); assay: Agonist activity at human alpha1beta1gammadelta nAChR expressed in TE671/RD cells at 10 uM by 86Rb+ flux assay; assay type: functional, cell-based
Summary of the method: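 Human clonal TE671/RD cells endogenously express muscle-type α1*-nAChRs (α1, β1, γ, δ). Cells were kept at low passage (1−26 from frozen stocks). Function was read as 86Rb+ efflux, with agonist and antagonist modes tested up to 10 μM.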

[4] = molecular target: T2, Muscarinic acetylcholine receptor M5 (Homo sapiens) (UniProt P08912); assay: Displacement of [3H]QNB from M5 receptor at 10 uM
T2 sequence (whole entry): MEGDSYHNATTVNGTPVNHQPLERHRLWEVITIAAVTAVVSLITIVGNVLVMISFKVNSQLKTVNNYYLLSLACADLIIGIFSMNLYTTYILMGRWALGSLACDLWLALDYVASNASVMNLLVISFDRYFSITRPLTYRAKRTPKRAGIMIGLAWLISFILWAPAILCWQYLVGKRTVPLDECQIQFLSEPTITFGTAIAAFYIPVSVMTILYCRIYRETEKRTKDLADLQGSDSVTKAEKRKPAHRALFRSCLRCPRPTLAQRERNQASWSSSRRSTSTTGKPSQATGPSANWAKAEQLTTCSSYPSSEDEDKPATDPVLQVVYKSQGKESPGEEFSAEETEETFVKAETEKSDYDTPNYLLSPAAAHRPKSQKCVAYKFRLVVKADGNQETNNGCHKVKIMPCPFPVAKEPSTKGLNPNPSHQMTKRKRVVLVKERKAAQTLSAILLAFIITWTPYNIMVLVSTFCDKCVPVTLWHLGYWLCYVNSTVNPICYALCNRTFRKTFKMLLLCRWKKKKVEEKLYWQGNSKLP

[5] = molecular target: Beta-1 adrenergic receptor (Homo sapiens) (UniProt P08588); assay: Displacement of [125I]Iodopindolol from beta1 adrenergic receptor at 10 uM
[6] = molecular target: Mu-type opioid receptor (Homo sapiens) (UniProt P35372); assay: Displacement of [3H]DAMGO from mu opioid receptor at 10 uM
[7] = molecular target: D(3) dopamine receptor (Homo sapiens) (UniProt P35462); assay: Displacement of [3H]N-methylspiperone from D3 at 10 uM
[8] = Metabolic stability in human liver microsomes assessed as compound remaining at 1 uM after 1 hr; assay type: ADME, Microsome; conditions: read-out: Stability
Summary of the method: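 Compound at 1 μM incubated for 1 h with human or mouse liver microsomes; percent of parent remaining unchanged.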

[9] = molecular target: Neuronal acetylcholine receptors; alpha-3/beta-4, alpha-5, beta-2 (Homo sapiens) (UniProt P17787+P30926+P32297+P30532); assay: Agonist activity at alpha3beta4alpha5beta2 in human SH-SY5Y cells at 10 uM by 86Rb+ flux assay; assay type: functional, cell-based
Summary of the method: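 Human neuroblastoma SH-SY5Y cells endogenously express α3β4* nAChRs (α3, β4, probably α5, sometimes β2); their α7 receptors give no signal under these conditions. Cells were kept at low passage (1−26 from frozen stocks). Function was read as 86Rb+ efflux, with agonist and antagonist modes tested up to 10 μM.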

[10] = molecular target: 5-hydroxytryptamine receptor 1B (Homo sapiens) (UniProt P28222); assay: Displacement of [3H][…] from 5-HT1B at 10 uM
Mus musculus = assay: Ex-vivo beta2* nAChR receptor occupancy in mouse brain at 10 mg/kg, ip administered 30 mins prior to testing; assay type: functional; conditions: route intraperitoneal
Summary of the method: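 Mice dosed at 10 mg/kg, or water, by intraperitoneal injection 30 min before brain collection (the forced-swim time point); ex vivo β2*-nAChR occupancy measured in brain.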

[11] = Inhibition of CYP1A up to 10 uM; assay type: ADME; summary of the method: as §1
[12] = molecular target: T3, Muscarinic acetylcholine receptor M4 (Homo sapiens) (UniProt P08173); assay: Displacement of [3H]QNB from M4 receptor at 10 uM
T3 sequence (whole entry): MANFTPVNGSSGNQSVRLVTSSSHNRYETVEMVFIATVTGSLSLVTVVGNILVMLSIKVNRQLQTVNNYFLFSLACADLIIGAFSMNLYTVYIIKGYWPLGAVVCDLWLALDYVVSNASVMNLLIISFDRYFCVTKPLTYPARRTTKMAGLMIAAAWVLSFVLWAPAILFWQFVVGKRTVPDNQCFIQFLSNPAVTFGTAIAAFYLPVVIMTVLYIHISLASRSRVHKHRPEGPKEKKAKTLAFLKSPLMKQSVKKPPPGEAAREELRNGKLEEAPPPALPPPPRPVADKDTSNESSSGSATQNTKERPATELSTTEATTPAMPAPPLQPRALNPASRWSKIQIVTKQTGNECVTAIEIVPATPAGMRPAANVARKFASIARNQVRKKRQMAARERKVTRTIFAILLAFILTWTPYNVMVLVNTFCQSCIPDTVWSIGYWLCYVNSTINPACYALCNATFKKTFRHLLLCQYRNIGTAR

[13] = Inhibition of CYP3A up to 10 uM; assay type: ADME; summary of the method: as §1
Rattus norvegicus = species on record: Rattus norvegicus; assay: Displacement of radioligand from benzodiazepine receptor in rat brain; assay type: tissue-based; conditions: concentration not given here
[14] = molecular target: Beta-2 adrenergic receptor (Homo sapiens) (UniProt P07550); assay: Displacement of [125I]Iodopindolol from beta2 adrenergic receptor at 10 uM
Chain of Beta-2 adrenergic receptor (Homo sapiens) (P07550 whole entry, looked up): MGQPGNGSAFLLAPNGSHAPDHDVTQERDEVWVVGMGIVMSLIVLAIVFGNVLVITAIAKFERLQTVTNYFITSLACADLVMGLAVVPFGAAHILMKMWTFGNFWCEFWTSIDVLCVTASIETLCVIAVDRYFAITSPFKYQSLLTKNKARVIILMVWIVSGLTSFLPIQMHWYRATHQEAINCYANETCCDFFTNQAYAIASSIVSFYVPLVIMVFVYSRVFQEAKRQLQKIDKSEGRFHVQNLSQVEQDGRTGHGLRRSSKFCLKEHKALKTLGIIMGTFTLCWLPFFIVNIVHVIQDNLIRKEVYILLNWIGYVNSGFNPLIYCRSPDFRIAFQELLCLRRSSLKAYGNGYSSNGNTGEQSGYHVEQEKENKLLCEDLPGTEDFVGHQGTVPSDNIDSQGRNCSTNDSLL

Chain of Beta-1 adrenergic receptor (Homo sapiens) (P08588 whole entry, looked up): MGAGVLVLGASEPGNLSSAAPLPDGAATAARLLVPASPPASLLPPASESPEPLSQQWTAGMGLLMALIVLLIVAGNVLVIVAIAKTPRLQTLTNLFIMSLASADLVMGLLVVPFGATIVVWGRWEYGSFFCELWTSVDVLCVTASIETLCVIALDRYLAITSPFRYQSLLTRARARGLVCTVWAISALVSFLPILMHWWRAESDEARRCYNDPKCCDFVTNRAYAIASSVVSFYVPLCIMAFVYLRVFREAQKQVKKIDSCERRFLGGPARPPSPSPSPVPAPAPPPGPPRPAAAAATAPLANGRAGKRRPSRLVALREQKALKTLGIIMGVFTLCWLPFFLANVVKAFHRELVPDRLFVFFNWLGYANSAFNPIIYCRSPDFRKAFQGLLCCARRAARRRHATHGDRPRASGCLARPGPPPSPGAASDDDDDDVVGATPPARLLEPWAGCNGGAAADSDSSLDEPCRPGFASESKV
Chain of Neuronal acetylcholine receptors; alpha-3/beta-4, alpha-5, beta-2 (Homo sapiens) (P17787 whole entry, looked up): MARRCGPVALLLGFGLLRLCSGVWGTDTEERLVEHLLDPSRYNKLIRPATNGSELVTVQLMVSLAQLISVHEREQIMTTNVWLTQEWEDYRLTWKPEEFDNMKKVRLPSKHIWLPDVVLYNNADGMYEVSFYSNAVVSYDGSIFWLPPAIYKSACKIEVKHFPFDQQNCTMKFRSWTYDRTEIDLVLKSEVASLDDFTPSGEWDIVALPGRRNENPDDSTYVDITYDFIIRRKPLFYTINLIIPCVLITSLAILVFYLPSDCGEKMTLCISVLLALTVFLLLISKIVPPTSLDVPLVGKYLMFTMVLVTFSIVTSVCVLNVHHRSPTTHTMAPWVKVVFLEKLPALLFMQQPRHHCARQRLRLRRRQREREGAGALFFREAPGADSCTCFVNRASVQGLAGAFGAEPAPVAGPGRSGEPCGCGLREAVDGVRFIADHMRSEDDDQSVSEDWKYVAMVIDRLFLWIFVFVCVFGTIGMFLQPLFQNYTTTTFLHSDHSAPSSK
Chain of Neuronal acetylcholine receptors; alpha-3/beta-4, alpha-5, beta-2 (Homo sapiens) (P30532 whole entry, looked up): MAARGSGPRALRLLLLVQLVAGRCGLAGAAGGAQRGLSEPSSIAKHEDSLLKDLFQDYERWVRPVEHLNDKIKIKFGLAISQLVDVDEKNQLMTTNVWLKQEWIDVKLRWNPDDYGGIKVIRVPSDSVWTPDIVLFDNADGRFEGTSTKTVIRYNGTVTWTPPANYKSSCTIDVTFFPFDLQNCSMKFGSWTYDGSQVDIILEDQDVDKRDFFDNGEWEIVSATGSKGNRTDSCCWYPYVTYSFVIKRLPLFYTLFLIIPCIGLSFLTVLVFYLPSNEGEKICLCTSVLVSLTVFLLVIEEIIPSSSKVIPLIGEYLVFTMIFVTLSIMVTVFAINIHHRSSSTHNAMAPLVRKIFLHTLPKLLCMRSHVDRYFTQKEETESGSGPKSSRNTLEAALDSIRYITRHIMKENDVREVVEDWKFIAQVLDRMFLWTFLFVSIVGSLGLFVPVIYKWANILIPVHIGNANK
Chain of Neuronal acetylcholine receptors; alpha-3/beta-4, alpha-5, beta-2 (Homo sapiens) (P30926 whole entry, looked up): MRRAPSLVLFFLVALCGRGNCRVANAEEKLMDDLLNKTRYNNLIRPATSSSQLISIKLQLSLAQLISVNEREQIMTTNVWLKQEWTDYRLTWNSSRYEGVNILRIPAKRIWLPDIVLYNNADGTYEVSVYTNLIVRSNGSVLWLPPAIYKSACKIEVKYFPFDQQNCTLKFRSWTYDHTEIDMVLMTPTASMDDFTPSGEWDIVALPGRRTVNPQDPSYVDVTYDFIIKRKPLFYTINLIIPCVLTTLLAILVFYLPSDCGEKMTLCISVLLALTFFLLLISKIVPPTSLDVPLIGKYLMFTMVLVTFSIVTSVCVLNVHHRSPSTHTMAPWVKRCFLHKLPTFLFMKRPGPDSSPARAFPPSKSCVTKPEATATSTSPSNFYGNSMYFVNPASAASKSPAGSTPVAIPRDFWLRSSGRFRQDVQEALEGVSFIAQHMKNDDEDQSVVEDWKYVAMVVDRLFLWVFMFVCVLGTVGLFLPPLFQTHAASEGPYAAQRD
Chain of Neuronal acetylcholine receptors; alpha-3/beta-4, alpha-5, beta-2 (Homo sapiens) (P32297 whole entry, looked up): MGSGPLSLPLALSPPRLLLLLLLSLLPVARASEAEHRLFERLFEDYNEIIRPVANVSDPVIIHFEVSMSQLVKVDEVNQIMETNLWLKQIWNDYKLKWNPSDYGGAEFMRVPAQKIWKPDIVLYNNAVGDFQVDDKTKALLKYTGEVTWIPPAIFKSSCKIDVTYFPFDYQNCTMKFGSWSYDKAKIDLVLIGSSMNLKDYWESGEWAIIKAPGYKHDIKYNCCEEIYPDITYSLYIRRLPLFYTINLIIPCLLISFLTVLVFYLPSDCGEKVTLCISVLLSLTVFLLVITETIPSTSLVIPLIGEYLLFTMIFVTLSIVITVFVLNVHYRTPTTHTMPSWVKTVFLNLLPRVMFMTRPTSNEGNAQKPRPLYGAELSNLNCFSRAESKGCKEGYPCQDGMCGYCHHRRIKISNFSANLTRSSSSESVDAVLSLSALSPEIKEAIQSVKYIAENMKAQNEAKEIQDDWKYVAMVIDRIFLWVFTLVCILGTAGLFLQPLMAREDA
Chain of D(3) dopamine receptor (Homo sapiens) (P35462 whole entry): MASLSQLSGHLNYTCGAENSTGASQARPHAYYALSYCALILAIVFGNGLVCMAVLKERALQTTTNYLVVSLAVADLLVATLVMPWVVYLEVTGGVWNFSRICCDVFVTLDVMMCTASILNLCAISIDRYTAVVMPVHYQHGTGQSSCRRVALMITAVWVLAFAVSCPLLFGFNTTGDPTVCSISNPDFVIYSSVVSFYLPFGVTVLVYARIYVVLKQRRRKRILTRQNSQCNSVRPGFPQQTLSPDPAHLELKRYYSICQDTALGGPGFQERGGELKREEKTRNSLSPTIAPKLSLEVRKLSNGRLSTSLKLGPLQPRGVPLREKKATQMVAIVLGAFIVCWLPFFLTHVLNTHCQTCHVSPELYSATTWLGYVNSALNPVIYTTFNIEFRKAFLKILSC
Chain of Mu-type opioid receptor (Homo sapiens) (P35372 whole entry): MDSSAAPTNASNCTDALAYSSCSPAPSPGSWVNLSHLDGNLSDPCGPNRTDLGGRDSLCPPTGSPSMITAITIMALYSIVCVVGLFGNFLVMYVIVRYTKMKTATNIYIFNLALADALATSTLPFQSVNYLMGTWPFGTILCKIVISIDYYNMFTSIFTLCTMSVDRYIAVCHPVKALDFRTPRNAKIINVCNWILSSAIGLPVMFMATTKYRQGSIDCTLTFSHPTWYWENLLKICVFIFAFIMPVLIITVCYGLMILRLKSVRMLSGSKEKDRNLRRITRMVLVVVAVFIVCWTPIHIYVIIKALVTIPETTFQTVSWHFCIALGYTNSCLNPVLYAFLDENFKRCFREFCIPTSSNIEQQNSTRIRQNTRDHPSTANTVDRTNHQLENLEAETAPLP
Chain of Cytochrome P450 2C19 (P33261 whole entry, canonical isoform): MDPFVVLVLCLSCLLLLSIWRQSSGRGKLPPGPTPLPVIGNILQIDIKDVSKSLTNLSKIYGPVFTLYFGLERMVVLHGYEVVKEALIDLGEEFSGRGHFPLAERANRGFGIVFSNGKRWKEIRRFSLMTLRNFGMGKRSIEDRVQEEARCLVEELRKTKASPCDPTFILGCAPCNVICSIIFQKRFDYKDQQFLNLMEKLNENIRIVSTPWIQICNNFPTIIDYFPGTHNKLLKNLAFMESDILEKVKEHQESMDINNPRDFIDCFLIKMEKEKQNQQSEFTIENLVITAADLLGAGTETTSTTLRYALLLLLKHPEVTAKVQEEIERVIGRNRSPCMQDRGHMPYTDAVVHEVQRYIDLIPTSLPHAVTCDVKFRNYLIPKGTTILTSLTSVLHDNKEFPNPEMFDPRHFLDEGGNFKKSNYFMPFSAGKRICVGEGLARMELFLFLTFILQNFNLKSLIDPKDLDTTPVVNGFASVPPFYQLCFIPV
Chain of 5-hydroxytryptamine receptor 1B (Homo sapiens) (P28222 whole entry): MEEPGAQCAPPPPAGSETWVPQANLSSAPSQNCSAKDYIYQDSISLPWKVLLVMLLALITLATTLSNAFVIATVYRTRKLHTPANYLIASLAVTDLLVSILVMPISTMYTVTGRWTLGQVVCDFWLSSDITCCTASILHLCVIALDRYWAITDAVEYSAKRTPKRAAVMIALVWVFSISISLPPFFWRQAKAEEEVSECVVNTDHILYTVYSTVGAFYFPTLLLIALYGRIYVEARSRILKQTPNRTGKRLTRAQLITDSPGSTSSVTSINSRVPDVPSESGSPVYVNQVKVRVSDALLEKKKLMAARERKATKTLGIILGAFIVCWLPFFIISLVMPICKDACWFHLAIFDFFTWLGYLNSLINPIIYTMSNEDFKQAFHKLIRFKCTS

| SMILES | inhibition (INH) (Cytochrome P450 2C19) | Ki [1] | inhibition [2] | Activity [3] | inhibition [4] | inhibition [5] | inhibition [6] | inhibition [7] | remaining at 1 h, 1 µM [8] | Activity [9] | inhibition [10] | Activity (Mus musculus) | inhibition (INH) [11] | inhibition [12] | inhibition (INH) [13] | inhibition (Rattus norvegicus) | inhibition [14] |
| --- | --- | --- | --- | --- | --- | --- | --- | --- | --- | --- | --- | --- | --- | --- | --- | --- | --- |
| COCC[C@H]1C[C@@H]1c1cncc(OC[C@@H]2CCN2)c1 | <= 25% | 236 nM | 0.5% | inactive | -1.1% | 48.3% | -5.6% | 84.5% | 84% | inactive | -1.8% | 85% | <= 25% | 0.7% | <= 25% | 26.6% | 3% |
| CNC(=O)OCC[C@H]1C[C@@H]1c1cncc(OC[C@@H]2CCN2)c1 | <= 25% | 1890 nM | -0.6% | inactive | -8.7% | 18.2% | 37.3% | 12.3% | 98% | inactive | -2.6% | 65% | <= 25% | 29.2% | <= 25% | 2% | 22.1% |
| OCC[C@H]1C[C@@H]1c1cncc(OC[C@@H]2CCN2)c1 | <= 25% | 249 nM | -8.4% | inactive | -4.4% | 45.8% | 0.4% | 66.2% | 80% | inactive | 9.3% | 85% | <= 25% | -3.7% | <= 25% | 29.2% | -4.5% |
